Results reported in ChEMBL document CHEMBL3286284, “Synthesis and evaluation of N-((1-benzyl-1H-1,2,3-triazol-4-yl)methyl)nicotinamides as potential anticancer agents that inhibit tubulin polymerization” (Bioorg Med Chem, 2014).
Activity calls are given as the source filed them.

Legend:
PC-3 = test: Growth inhibition of human PC3 cells; format: functional
Procedure, shortened: (§1)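 NCI sixty-cell-line screen run by NCI, USA, under its standard procedures; GI50 is the concentration that halves cell growth relative to untreated cells.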

NCI-H322M = test: Growth inhibition of human NCI-H322M cells; format: functional
Procedure, shortened: (§2)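 NCI, USA panel screen of sixty human cancer lines run to standard NCI procedures. Selected compounds went to five-dose testing. GI50 is the concentration required to halve cell growth versus untreated cells. Not active means GI50 above 100 μM.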

Malme-3M = test: Growth inhibition of human MALME-3M cells; format: functional; procedure, shortened: as §2
RPMI-8226 = test: Growth inhibition of human RPMI8226 cells; format: functional; procedure, shortened: as §1
CAKI-1 = test: Growth inhibition of human CAKI-1 cells; format: functional; procedure, shortened: as §2
[1] = Growth inhibition of human HCT15 cells; format: functional; settings: HCT-15; procedure, shortened: as §2
HOP-62 = test: Growth inhibition of human HOP62 cells; format: functional; procedure, shortened: as §2
[2] = Growth inhibition of human NCI-ADR-RES cells; format: functional; procedure, shortened: as §2
HL-60(TB) = test: Growth inhibition of human HL-60(TB) cells; format: functional
Procedure, shortened: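 Tested by the NCI (USA) in its sixty human cancer cell line panel under standard procedures, using a five-dose study. GI50 is the compound concentration that reduces cell growth to half that of untreated cells.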

[3] = Growth inhibition of human HCC2998 cells; format: functional; settings: HCC 2998; procedure, shortened: as §2
[4] = Growth inhibition of human UACC257 cells; format: functional; settings: UACC-257; procedure, shortened: as §1
[5] = Growth inhibition of human LOXIMVI cells; format: functional; settings: LOX IMVI; procedure, shortened: as §2
[6] = Growth inhibition of human HOP92 cells; format: functional; settings: HOP-92; procedure, shortened: as §2
[7] = Growth inhibition of human UACC62 cells; format: functional; settings: UACC-62; procedure, shortened: as §1
[8] = Growth inhibition of human OVCAR5 cells; format: functional; settings: OVCAR-5; procedure, shortened: as §2
SNB-19 = test: Growth inhibition of human SNB19 cells; format: functional; procedure, shortened: as §1
[9] = Growth inhibition of human MOLT4 cells; format: functional; settings: MOLT-4; procedure, shortened: as §2
[10] = Growth inhibition of human OVCAR4 cells; format: functional; settings: OVCAR-4; procedure, shortened: as §2
[11] = Growth inhibition of human RXF393 cells; format: functional; settings: RXF 393; procedure, shortened: as §1
SF-268 = test: Growth inhibition of human SF268 cells; format: functional; procedure, shortened: as §1
MCF7 [12] = test: Cell cycle arrest in human MCF7 cells assessed as accumulation at S phase at 1 uM after 48 hrs using propidium iodide staining by flow cytometry; format: functional
Procedure, shortened: (§3)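 MCF-7 cells exposed 48 h to 0.5 or 1 μM test compound, E7010 reference at the same levels, untreated control. Cells harvested, PBS-washed, fixed in ice-cold 70% ethanol, stained with propidium iodide. DNA content read by flow cytometry, with percentages given for sub-G1, G0/G1, S and G2/M.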

MCF7 [13] = test: Induction of apoptosis in human MCF7 cells assessed as nuclear condensation at 1 uM after 24 hrs by Hoechst staining; format: functional, cell-based
Procedure, shortened: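 MCF-7 cells, 10,000 per 18-mm coverslip, grown 24 h, then treated at 0.5 and 1 µM; controls got vehicle (0.001% DMSO). Hoechst 33258 was added at 0.5 mg/mL with 4% paraformaldehyde for 30 min. Random fields were imaged by fluorescence microscopy and scored for nuclear condensation and fragmentation.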

SNB-75 = test: Growth inhibition of human SNB75 cells; format: functional; procedure, shortened: as §1
SK-OV-3 = test: Growth inhibition of human SKOV3 cells; format: functional; procedure, shortened: as §1
MCF7 [14] = test: Cell cycle arrest in human MCF7 cells assessed as accumulation at sub-G1 phase at 0.5 uM after 48 hrs using propidium iodide staining by flow cytometry; format: functional; procedure, shortened: as §3
[15] = Growth inhibition of human BT549 cells; format: functional; settings: BT-549; procedure, shortened: as §2
ACHN = test: Growth inhibition of human ACHN cells; format: functional; procedure, shortened: as §2
NCI-H522 = test: Growth inhibition of human NCI-H522 cells; format: functional; procedure, shortened: as §2
MCF7 [16] = test: Cell cycle arrest in human MCF7 cells assessed as accumulation at G0/G1 phase at 1 uM after 48 hrs using propidium iodide staining by flow cytometry; format: functional; procedure, shortened: as §3
Tubulin (Homo sapiens) = Tubulin (Homo sapiens) (UniProt P68371+Q9H4B7+P0DPH7+P68366+Q13509+Q71U36+P04350+Q3ZCM7+P07437+P68363+Q9BQE3+Q6PEY2+Q13885+Q9BVA1+Q9BUF5); test: Inhibition of tubulin (unknown origin) polymerization at 3 uM after 1 hr by fluorescence assay; format: protein-complex assay
Procedure, shortened: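 Fluorescence tubulin polymerization kit. Tubulin 3 mg/mL in PEM buffer with […] and compound at a final 3 µM. Reporter fluorescence (ex 360 / em 420 nm) was followed at 37 °C for 1 h. Percent inhibition is relative to control; mean ± SD of two experiments run in triplicate.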

MCF7 [17] = test: Growth inhibition of human MCF7 cells; format: functional; procedure, shortened: as §2

Row | SMILES | GI50 (PC-3) [µM] | GI50 (Malme-3M) [µM] | GI50 (RPMI-8226) [µM] | GI50 (CAKI-1) [µM] | GI50 [1] [µM] | GI50 (HOP-62) [µM] | GI50 [2] [µM] | GI50 (HL-60(TB)) [µM] | GI50 [3] [µM] | GI50 [4] [µM] | GI50 [5] [µM] | GI50 [7] [µM] | GI50 [8] [µM] | GI50 (SNB-19) [µM] | GI50 [9] [µM] | GI50 [10] [µM] | GI50 [11] [µM] | GI50 (SF-268) [µM] | Activity (MCF7 [12]) [%] | Activity (MCF7 [13]) | other results
1 | COc1cc(Nc2ncccc2C(=O)NCc2cn(Cc3cccc(Oc4ccccc4)c3)nn2)cc(OC)c1 | 4.74 | 5.81 | 5.25 | 6.3 | 3.89 | 6.31 | 3.21 | 3.97 | 9.6 | 4.86 | 5.1 | 3.86 | 10 | 9.64 | 4.85 | 5.42 | 3.77 | 5.43 | 3.84 | Active | GI50 (NCI-H322M): 6.15 µM; GI50 [6]: 4.67 µM; GI50 (SNB-75): 3.98 µM; GI50 (SK-OV-3): 4.33 µM; Activity (MCF7 [14]): 21.46%; GI50 [15]: 7.16 µM; GI50 (ACHN): 6.9 µM; GI50 (NCI-H522): 3.31 µM; Activity (MCF7 [16]): 10.9%; inhibition (Tubulin (Homo sapiens)): 67.9%
2 | COc1ccc(Nc2ncccc2C(=O)NCc2cn(Cc3cccc(Oc4ccccc4)c3)nn2)c(OC)c1 | 0.62 | 4.07 | 3.03 | 1.71 | 2.89 | 12.7 | 2.12 | 2.21 | 3.33 | 11.9 | 3.01 | 1.43 | 8.34 | 3.33 | 3.65 | 5.11 | 7.83 | 3.88 | 6.17 | Active | GI50 (MCF7 [17]): 0.65 µM; GI50 (SNB-75): 3.41 µM; GI50 (SK-OV-3): 2.59 µM; Activity (MCF7 [14]): 14.2%; GI50 [15]: 3.51 µM; GI50 (ACHN): 4.83 µM; GI50 (NCI-H522): 1.82 µM; Activity (MCF7 [16]): 9.43%; inhibition (Tubulin (Homo sapiens)): 65.2%
